{"source": "ChEMBL document CHEMBL3580551", "about": "“Soudanones A-G: Antifungal Isochromanones from the Ascomycetous Fungus Cadophora sp. Isolated from an Iron Mine” (2015)", "key": {"Cryptococcus neoformans": {"system": "Cryptococcus neoformans", "assay": "Antimicrobial activity against Cryptococcus neoformans ATCC 66031 assessed as inhibition of microbial growth by microbroth dilution assay", "format": "functional", "summary_of_the_method": "(§1)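 Antifungal broth microdilution test against the yeast strain (C. albicans ATCC 10231 or C. neoformans ATCC 66031). Amphotericin B at 2 μg/mL served as the control antifungal. MIC values were taken from the broth panel.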"}, "Candida albicans": {"system": "Candida albicans", "assay": "Antimicrobial activity against Candida albicans ATCC 10231 assessed as inhibition of microbial growth by microbroth dilution assay", "format": "functional", "summary_of_the_method": "as §1"}, "Staphylococcus aureus": {"system": "Staphylococcus aureus", "assay": "Antimicrobial activity against methicillin-resistant Staphylococcus aureus ATCC 43300 assessed as inhibition of microbial growth by microbroth dilution assay", "format": "functional", "summary_of_the_method": "(§2)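 Broth microdilution susceptibility test; the read-out is MIC. The reference antibiotic was tetracycline at 10 μg/mL for MRSA ATCC 43300 and penicillin G at 10 μg/mL for E. faecalis ATCC 51299.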"}, "Enterococcus faecalis": {"system": "Enterococcus faecalis", "assay": "Antimicrobial activity against vancomycin-resistant Enterococcus faecalis ATCC 51299 assessed as inhibition of microbial growth by microbroth dilution assay", "format": "functional", "summary_of_the_method": "as §2"}, "Bacillus subtilis": {"system": "Bacillus subtilis", "assay": "Antimicrobial activity against Bacillus subtilis ATCC 6633 assessed as inhibition of microbial growth by microbroth dilution assay", "format": "functional", "summary_of_the_method": "(§3)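 Broth microdilution susceptibility test against the listed ATCC bacterial strain. Tetracycline at 10 μg/mL served as the positive-control antibiotic. Growth inhibition was read in broth, with MIC values reported.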"}, "Escherichia coli": {"system": "Escherichia coli", "assay": "Antimicrobial activity against Escherichia coli ATCC 25922 assessed as inhibition of microbial growth by microbroth dilution assay", "format": "functional", "summary_of_the_method": "as §3"}, "Acinetobacter baumannii": {"system": "Acinetobacter baumannii", "assay": "Antimicrobial activity against Acinetobacter baumannii ATCC 19606 assessed as inhibition of microbial growth by microbroth dilution assay", "format": "functional", "summary_of_the_method": "as §3"}, "Pseudomonas aeruginosa": {"system": "Pseudomonas aeruginosa", "assay": "Antimicrobial activity against Pseudomonas aeruginosa ATCC 27853 assessed as inhibition of microbial growth by microbroth dilution assay", "format": "functional", "summary_of_the_method": "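Broth microdilution susceptibility test against P. aeruginosa ATCC 27853. Tetracycline at 50 μg/mL served as the positive-control antibiotic. Growth inhibition was read in broth, with MIC values reported.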"}, "Klebsiella pneumoniae": {"system": "Klebsiella pneumoniae", "assay": "Antimicrobial activity against Klebsiella pneumoniae ATCC 13883 assessed as inhibition of microbial growth by microbroth dilution assay", "format": "functional", "summary_of_the_method": "as §3"}, "Plasmodium falciparum": {"system": "Plasmodium falciparum", "assay": "Antiplasmodial activity against Plasmodium falciparum NF54 assessed as inhibition of microbial growth at 10 ug/ml by [3H]hypoxanthine incorporation assay", "format": "functional, organism-based", "summary_of_the_method": "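In vitro screen against the drug-sensitive P. falciparum NF54 strain using a modified [3H]hypoxanthine incorporation assay. Chloroquine and artesunate were run as positive controls.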"}}, "note": "The source made the active and inactive calls. No cut-off for these calls is given here.", "data": [{"smiles": "O=C1CC[C@H](O)c2cccc(O)c21", "values": [{"measurement": "MIC", "setting": "Cryptococcus neoformans", "result": 30, "unit": "µg/mL"}, {"measurement": "MIC", "setting": "Candida albicans", "result": 40, "unit": "µg/mL"}, {"measurement": "growth inhibition (GI)", "setting": "Staphylococcus aureus", "result": "inactive"}, {"measurement": "growth inhibition (GI)", "setting": "Enterococcus faecalis", "result": "inactive"}, {"measurement": "growth inhibition (GI)", "setting": "Bacillus subtilis", "result": "inactive"}, {"measurement": "growth inhibition (GI)", "setting": "Escherichia coli", "result": "inactive"}, {"measurement": "growth inhibition (GI)", "setting": "Acinetobacter baumannii", "result": "inactive"}, {"measurement": "growth inhibition (GI)", "setting": "Pseudomonas aeruginosa", "result": "inactive"}, {"measurement": "growth inhibition (GI)", "setting": "Klebsiella pneumoniae", "result": "inactive"}]}, {"smiles": "C[C@@H]1[C@H](O)[C@@H](C)/C=C/C=C/C=C/C=C/C=C/C=C/C=C/[C@H](O[C@@H]2O[C@H](C)[C@@H](O)[C@H](N)[C@@H]2O)C[C@@H]2O[C@](O)(C[C@@H](O)C[C@@H](O)[C@H](O)CC[C@@H](O)C[C@@H](O)CC(=O)O[C@H]1C)C[C@H](O)[C@H]2C(=O)O", "note": "[AMPHOTERICIN B]", "values": [{"measurement": "MIC", "setting": "Cryptococcus neoformans", "result": 0.2, "unit": "µg/mL"}, {"measurement": "MIC", "setting": "Candida albicans", "result": 0.2, "unit": "µg/mL"}]}, {"smiles": "Cc1c(O)cc(O)c2c1C[C@@H](CCCCCC(C)O)OC2=O", "note": "(some centres not stated)", "values": [{"measurement": "MIC", "setting": "Cryptococcus neoformans", "result": "> 100", "unit": "µg/mL"}, {"measurement": "MIC", "setting": "Candida albicans", "result": "> 100", "unit": "µg/mL"}, {"measurement": "MIC", "setting": "Staphylococcus aureus", "result": "> 100", "unit": "µg/mL"}, {"measurement": "MIC", "setting": "Enterococcus faecalis", "result": "> 100", "unit": "µg/mL"}, {"measurement": "MIC", "setting": "Bacillus subtilis", "result": "> 100", "unit": "µg/mL"}, {"measurement": "MIC", "setting": "Escherichia coli", "result": "> 100", "unit": "µg/mL"}, {"measurement": "MIC", "setting": "Acinetobacter baumannii", "result": "> 100", "unit": "µg/mL"}, {"measurement": "MIC", "setting": "Pseudomonas aeruginosa", "result": "> 100", "unit": "µg/mL"}, {"measurement": "MIC", "setting": "Klebsiella pneumoniae", "result": "> 100", "unit": "µg/mL"}]}, {"smiles": "O=C(O)CCCCCC[C@@H]1Cc2cc(O)cc(O)c2C(=O)O1", "values": [{"measurement": "MIC", "setting": "Cryptococcus neoformans", "result": "> 100", "unit": "µg/mL"}, {"measurement": "MIC", "setting": "Candida albicans", "result": "> 100", "unit": "µg/mL"}, {"measurement": "MIC", "setting": "Staphylococcus aureus", "result": "> 100", "unit": "µg/mL"}, {"measurement": "MIC", "setting": "Enterococcus faecalis", "result": "> 100", "unit": "µg/mL"}, {"measurement": "MIC", "setting": "Bacillus subtilis", "result": "> 100", "unit": "µg/mL"}, {"measurement": "MIC", "setting": "Escherichia coli", "result": "> 100", "unit": "µg/mL"}, {"measurement": "MIC", "setting": "Acinetobacter baumannii", "result": "> 100", "unit": "µg/mL"}, {"measurement": "MIC", "setting": "Pseudomonas aeruginosa", "result": "> 100", "unit": "µg/mL"}, {"measurement": "MIC", "setting": "Klebsiella pneumoniae", "result": "> 100", "unit": "µg/mL"}]}, {"smiles": "CCCCCCC[C@@H]1Cc2c(C)c(O)cc(O)c2CO1", "values": [{"measurement": "MIC", "setting": "Cryptococcus neoformans", "result": "> 100", "unit": "µg/mL"}, {"measurement": "MIC", "setting": "Candida albicans", "result": "> 100", "unit": "µg/mL"}, {"measurement": "MIC", "setting": "Staphylococcus aureus", "result": "> 100", "unit": "µg/mL"}, {"measurement": "MIC", "setting": "Enterococcus faecalis", "result": "> 100", "unit": "µg/mL"}, {"measurement": "MIC", "setting": "Bacillus subtilis", "result": "> 100", "unit": "µg/mL"}, {"measurement": "MIC", "setting": "Escherichia coli", "result": "> 100", "unit": "µg/mL"}, {"measurement": "MIC", "setting": "Acinetobacter baumannii", "result": "> 100", "unit": "µg/mL"}, {"measurement": "MIC", "setting": "Pseudomonas aeruginosa", "result": "> 100", "unit": "µg/mL"}, {"measurement": "MIC", "setting": "Klebsiella pneumoniae", "result": "> 100", "unit": "µg/mL"}]}, {"smiles": "CC(=O)CCCCC[C@@H]1Cc2c(C)c(O)cc(O)c2C(=O)O1", "values": [{"measurement": "MIC", "setting": "Cryptococcus neoformans", "result": "> 100", "unit": "µg/mL"}, {"measurement": "MIC", "setting": "Candida albicans", "result": "> 100", "unit": "µg/mL"}, {"measurement": "growth inhibition (GI)", "setting": "Plasmodium falciparum", "result": "inactive"}, {"measurement": "MIC", "setting": "Staphylococcus aureus", "result": "> 100", "unit": "µg/mL"}, {"measurement": "MIC", "setting": "Enterococcus faecalis", "result": "> 100", "unit": "µg/mL"}, {"measurement": "MIC", "setting": "Bacillus subtilis", "result": "> 100", "unit": "µg/mL"}, {"measurement": "MIC", "setting": "Escherichia coli", "result": "> 100", "unit": "µg/mL"}, {"measurement": "MIC", "setting": "Acinetobacter baumannii", "result": "> 100", "unit": "µg/mL"}, {"measurement": "MIC", "setting": "Pseudomonas aeruginosa", "result": "> 100", "unit": "µg/mL"}, {"measurement": "MIC", "setting": "Klebsiella pneumoniae", "result": "> 100", "unit": "µg/mL"}]}, {"smiles": "Cc1c(O)cc(O)c2c1C[C@@H](CCCCCCC(=O)O)OC2=O", "values": [{"measurement": "MIC", "setting": "Cryptococcus neoformans", "result": "> 100", "unit": "µg/mL"}, {"measurement": "MIC", "setting": "Candida albicans", "result": "> 100", "unit": "µg/mL"}, {"measurement": "MIC", "setting": "Staphylococcus aureus", "result": "> 100", "unit": "µg/mL"}, {"measurement": "MIC", "setting": "Enterococcus faecalis", "result": "> 100", "unit": "µg/mL"}, {"measurement": "MIC", "setting": "Bacillus subtilis", "result": "> 100", "unit": "µg/mL"}, {"measurement": "MIC", "setting": "Escherichia coli", "result": "> 100", "unit": "µg/mL"}, {"measurement": "MIC", "setting": "Acinetobacter baumannii", "result": "> 100", "unit": "µg/mL"}, {"measurement": "MIC", "setting": "Pseudomonas aeruginosa", "result": "> 100", "unit": "µg/mL"}, {"measurement": "MIC", "setting": "Klebsiella pneumoniae", "result": "> 100", "unit": "µg/mL"}]}, {"smiles": "Cc1c(O)cc(O)c2c1C[C@@H](CCCCCCCO)OC2=O", "values": [{"measurement": "MIC", "setting": "Cryptococcus neoformans", "result": "> 100", "unit": "µg/mL"}, {"measurement": "MIC", "setting": "Candida albicans", "result": "> 100", "unit": "µg/mL"}, {"measurement": "MIC", "setting": "Staphylococcus aureus", "result": "> 100", "unit": "µg/mL"}, {"measurement": "MIC", "setting": "Enterococcus faecalis", "result": "> 100", "unit": "µg/mL"}, {"measurement": "MIC", "setting": "Bacillus subtilis", "result": "> 100", "unit": "µg/mL"}, {"measurement": "MIC", "setting": "Escherichia coli", "result": "> 100", "unit": "µg/mL"}, {"measurement": "MIC", "setting": "Acinetobacter baumannii", "result": "> 100", "unit": "µg/mL"}, {"measurement": "MIC", "setting": "Pseudomonas aeruginosa", "result": "> 100", "unit": "µg/mL"}, {"measurement": "MIC", "setting": "Klebsiella pneumoniae", "result": "> 100", "unit": "µg/mL"}]}, {"smiles": "CCCCCCC[C@@H]1Cc2c(C)c(O)c(C(=O)O)c(O)c2CO1", "values": [{"measurement": "MIC", "setting": "Cryptococcus neoformans", "result": 35, "unit": "µg/mL"}, {"measurement": "MIC", "setting": "Candida albicans", "result": "> 100", "unit": "µg/mL"}, {"measurement": "growth inhibition (GI)", "setting": "Plasmodium falciparum", "result": "inactive"}]}, {"smiles": "CCCCCCC[C@@H]1Cc2c(C)c(O)cc(O)c2C(=O)O1", "values": [{"measurement": "MIC", "setting": "Cryptococcus neoformans", "result": 40, "unit": "µg/mL"}, {"measurement": "MIC", "setting": "Candida albicans", "result": "> 100", "unit": "µg/mL"}, {"measurement": "growth inhibition (GI)", "setting": "Plasmodium falciparum", "result": "inactive"}]}]}
